Hits are enriched below; roughly 1.6% of the tested compounds scored in any of these assays.
RAD54 branch – RAD54 (human) branch migration inhibition. RAD54 Holliday junction branch migration, FAM/BHQ fluorescence. inhibition, % at 10.4 µM. hit rate 0.14% among 360,000;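 active = mean normalized replicate activity at least 40 and at least half of replicates scoring 40 or more; inconclusive = only one of the two criteria met; inactive = mean below 40 and under half of replicates reaching 40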;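 note: 0% = median of neutral control wells and 100% = median of positive control wells; inhibitors cause a drop in the FAM fluorescence signal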
PvdQ inh – blocks Pseudomonas aeruginosa PvdQ acylase activity | purified PvdQ acylase, fluorescence plate reader | inhibition, % at 10 µM | hit rate 0.063% among 340,000 | AID 488965; in the data active = inhibition above about 30%, passing the limit was not always enough; inconclusive = no clear call, values can overlap the other calls;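 note: 0% = vehicle neutral wells and 100% = reference inhibitor wells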
S100A4 inh HTS – inhibitors of human S100A4 binding to myosin IIA peptide; P26447; S100A4/TAMRA-MyoIIA peptide fluorescence polarization; inhibition, % at 10.7 µM; hit rate 0.14% among 360,000;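 active = mean inhibition of at least 70% across replicates, with every replicate also reaching that level; inconclusive = mean inhibition reaches 70% but some replicates fall short; inactive = mean inhibition below 70%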
Target sequence (P26447 whole entry, looked up): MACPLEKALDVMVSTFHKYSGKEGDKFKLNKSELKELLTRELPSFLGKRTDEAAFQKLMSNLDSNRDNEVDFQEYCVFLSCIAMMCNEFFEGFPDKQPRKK
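Material: S100A4 monomer (human). Medium: Calcium-containing HEPES buffer, pH 7.2. Probe or stimulus: labelled myosin peptide probe, 5 nM. Compound dosing: one concentration per compound. Timing: polarization read 5 min after assay mix addition, stable 5–60 min. Benchmarks: DMSO as neutral control, TFP as positive control.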
SR-BI DiI-HDL act – enhances SR-BI lipid uptake from DiI-HDL; CHO ldlA[mSR-BI] cells, DiI-HDL uptake fluorescence, 3 h; 100 = double the neutral-control signal; activation, % at 12.5 µM; hit rate 0.096% among 320,000;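 active = mean replicate activation of at least 60% and every replicate at or above 60%; inconclusive = mean or all-replicate condition met, but not both; inactive = mean below 60% and not all replicates reaching 60%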;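 note: 0% = median plate neutral-control signal and 100% = twice that signal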
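Test system: SR-BI-overexpressing, LDLR-lacking CHO cells; Also added: labelled HDL, 10 µg/mL; Measured by: bottom-read cell fluorescence after medium removal, ex 550/em 595 nm; Timing: 3 h uptake period with compound, 37 °C; Buffer or medium: F12, 0.5% BSA, 25 mM HEPES; Doses: single compound concentration, delivered by pin transfer.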
dFosB act-1 – mouse delta FosB homodimer activation | activation, % at 25 µM | hit rate 0.99% among 340,000 | purified delta FosB, TAMRA-CDK5 oligo fluorescence polarization; percent of positive-control signal above neutral wells;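 active = mean activation above about 17%, with every replicate also reaching it, limit read from the data, passing the limit was not always enough; inconclusive = only one of the two conditions met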
Target sequence (P13346 whole entry, looked up): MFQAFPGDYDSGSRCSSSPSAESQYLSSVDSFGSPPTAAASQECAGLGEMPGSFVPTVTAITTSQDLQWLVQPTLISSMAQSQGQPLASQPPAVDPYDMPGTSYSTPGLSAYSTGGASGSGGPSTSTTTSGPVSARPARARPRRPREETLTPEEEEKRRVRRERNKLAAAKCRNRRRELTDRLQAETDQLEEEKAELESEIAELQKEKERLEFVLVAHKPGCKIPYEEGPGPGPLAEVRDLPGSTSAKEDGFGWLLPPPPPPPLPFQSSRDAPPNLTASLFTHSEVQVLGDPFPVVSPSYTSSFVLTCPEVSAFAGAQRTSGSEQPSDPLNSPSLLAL
SR-BI DiI inh – inhibitors of mouse SR-BI mediated HDL lipid uptake | Q61009 | ldlA[mSR-BI] CHO cells, DiI-HDL uptake fluorescence, 3 h | inhibition, % at 12.5 µM | hit rate 0.96% among 320,000 | AID 488896;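 active = mean replicate inhibition of at least 70% and a set share of replicates each scoring 70 or more; inconclusive = meets just one of the two criteria; inactive = fails both criteria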;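 note: 0% = median of neutral control wells and 100% = median of positive control wells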
dFosB act-2 – activators of mouse delta FosB homodimer DNA binding | 2,400 tested, under 10 active | activation, % at 24.9 µM | shares compounds with dFosB act-1 | purified delta FosB, TAMRA-CDK5 oligo fluorescence polarization; normalised: neutral wells 0, positive control 100;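 active = highest replicate activation at or above 34% and every replicate reaching that threshold; inconclusive = meets only one of the two criteria; inactive = meets neither criterion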;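 note: higher polarization means more probe DNA bound by delta FosB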
Numbers without * were called inactive; ? = inconclusive; . = no result shown.

SMILES	RAD54 branch	PvdQ inh	S100A4 inh HTS	SR-BI DiI-HDL act	dFosB act-1	SR-BI DiI inh	dFosB act-2
CN1[C@@H]2Cn3c(ccc(-c4cccnc4)c3=O)[C@H]1[C@@H](C(=O)N1CCC(Cc3ccccc3)CC1)[C@@H]2CO	-10.0	.	6.2	.	.	.	.
COc1ccc(C[C@@H]2CCc3cnnn3COC[C@@H](c3ccccc3)NC2=O)cc1	.	.	-2.9	.	.	.	.
COc1ccc(Br)cc1/C=C/C(=O)NC(=S)Nc1ccc(CN2CCOCC2)cc1	11.6	-8.9	4.6	-13.8	48.3*	13.8	2.3
O=C(COC(=O)/C=C/c1cccc(C(F)(F)F)c1)NC(c1ccccc1)c1ccccc1	2.4	-12.1	.	5.8	26.3*	-5.8	4.9
CC(=O)Nc1ccc2nc(NC(=O)COc3ccc(C)cc3)sc2c1	.	2.5	-5.0	-33.6	19.3*	33.6	-6.3
Cc1ccc(S(=O)(=O)NCC[C@@H]2CC[C@@H](NC(=O)Nc3cccc(F)c3)[C@@H](CO)O2)cc1	-11.5	.	4.5	.	.	.	.
COc1ccc(Cl)cc1C(=O)NC(=S)Nc1cc(-c2nc3ccccc3[nH]2)ccc1C	-1.4	-1.1	.	-39.5	36.2*	39.5	1.7
COc1ccc2c3c(n(C)c2c1)[C@@H](CO)N(C(=O)CC1CC1)CC31CN(Cc2nccs2)C1	.	.	17.6	.	.	.	.
CCC(=O)N1C[C@H](C)[C@@H](OC)CN(C)C(=O)c2cc(NC(=O)C3CCCCC3)ccc2OC[C@@H]1C	-7.6	.	1.9	.	.	.	.
Cc1noc(C)c1S(=O)(=O)Nc1ccc2c(c1)C(=O)N([C@H](C)CO)C[C@H](C)[C@H](CN(C)C(=O)C1CCCCC1)OCCCC[C@@H](C)O2	-2.7	.	-8.7	.	.	.	.
CCOc1cc(NC(=O)c2ccccn2)c(OCC)cc1NC(=O)c1ccccc1	.	-12.8	-7.1	-56.8	-6.0	56.8	.
Cc1ccc(CNC(=O)Cn2nnc(C(=O)Nc3cc(C)ccc3C)c2N)cc1	-7.1	-8.8	-5.8	5.2	35.6*	-5.2	0.5
COc1ccc(C(=O)Nc2ccc(N3CCOCC3)cc2)cc1OC	2.1	6.2	.	-8.1	-3.5	8.1	.
CCCn1c(C)cc(-c2csc(N)n2)c1C	-7.4	6.9	.	-18.6	-6.4	18.6	.
CCOC(=O)c1c(C)[nH]c(C(=O)N/N=C/c2ccc(OC)c(OC)c2)c1C	1.0	-12.3	-1.9	-34.2	3.9	34.2	.
NNC(=O)c1cc(-c2cccs2)nc2ccccc12	.	-17.0	3.8	.	-12.2	.	.
C[C@@H]1CN([C@H](C)CO)C(=O)c2cc(N(C)C)ccc2O[C@@H](C)CCCCO[C@@H]1CN(C)S(=O)(=O)c1cn(C)cn1	0.9	.	-16.0	.	.	.	.
CCOC(=O)Cn1c(=NC(=O)c2sc3ccccc3c2Cl)sc2cc(S(N)(=O)=O)ccc21	1.1	-3.2	.	4.6	91.5*	-4.6	-3.6
CN(CC(=O)Nc1ccccc1C(F)(F)F)C(=O)CCc1nc2sc3c(c2c(=O)[nH]1)CCCC3	-5.0	0.7	0.6	-15.2	22.5*	15.2	1.6
O=C(CN1C(=O)C2CC=CCC2C1=O)Nc1nnc(SCc2c(Cl)cccc2Cl)s1 (stereo unspecified)	4.3	-20.2	.	22.5	38.8*	-22.5	-6.3
CCOc1cc(/C=N\NC(=O)Cc2ccccc2)ccc1OCC(=O)Nc1ccc(C)c(C)c1	2.1	-12.0	.	4.4	24.0*	-4.4	3.1
CCOC(=O)Nc1ccc2c(COC(=O)CN(C)S(=O)(=O)c3ccc(C)cc3)cc(=O)oc2c1	.	0.9	-0.8	-46.5	36.0*	46.5	7.5
Cc1ccc(C)c(NC(=O)Cn2cc(C(=O)C3CC3)c3ccccc32)c1	-12.2	-15.0	-2.2	-7.9	72.0*	7.9	0.2
c1ccc(CC2CCN(C3=Nc4cccc5cccc3c45)CC2)cc1	9.6	2.6	.	-2.8	23.0*	2.8	-4.5
Cc1cc(NC(=O)c2ccc3c(c2)OCCO3)ccc1NC(=O)c1cc2ccccc2o1	-2.8	-20.4	4.5	-67.8	1.2	67.8	.
SMILES	RAD54 branch	PvdQ inh	S100A4 inh HTS	SR-BI DiI-HDL act	dFosB act-1	SR-BI DiI inh	dFosB act-2
CC(C)C[C@H](NC(=O)[C@@H]1Cc2ccccc2CN1)C(=O)Nc1ccc(C(C)C)cc1	-1.9	0.9	-6.8	-9.2	23.3*	9.2	-2.1
Cc1ccc(C(=O)Nc2ccc3c(c2)C(=O)NC3=O)cc1	1.4	-6.7	-4.3	-0.3	35.4*	1.8	5.1
CNC(=O)c1ccc(-c2ccc(Cl)c(Cl)c2)s1	.	8.1	.	-8.0	21.3*	8.0	1.6
Cc1ccc(CNC(=O)CSc2nnc3c(n2)[nH]c2ccccc23)cc1	5.8	-19.9	-3.8	46.6	28.2*	-46.6	6.6
C=CCn1c(COc2ccccc2F)nnc1SCC(=O)Nc1cc(C)on1	.	-7.8	-4.9	23.0	18.4*	-23.0	?
C[C@@H]1CN([C@H](C)CO)C(=O)c2cccc(NC(=O)Nc3ccc4c(c3)OCO4)c2O[C@@H]1CN(C)CC1CCCCC1	-1.5	.	-0.3	.	.	.	.
O=C(N/N=C1\CC2CC=CC12)c1ccccc1Cl (stereo unspecified)	-4.0	17.3	0.5	10.9	-3.9	-10.9	.
Cc1ccc(NC(=O)[C@H](Cc2c[nH]c3ccccc23)NC(=O)[C@@H]2Cc3ccccc3CN2)c(C)c1	-3.5	-3.4	-2.5	-46.8	33.9*	46.8	3.5
CCCC#Cc1cnc2c(c1)C(=O)N([C@@H](C)CO)C[C@@H](C)[C@H](CN(C)C(=O)c1cccnc1)O2	-4.5	.	11.5	.	.	.	.
O=C(COc1ccccc1)Nc1nc2cc3c(cc2s1)OCCO3	-7.9	-2.8	-3.5	.	1.9	0.1	.
O=C(NC1CCN(Cc2ccccc2)CC1)c1cccc(S(=O)(=O)Nc2ccc(SC(F)F)cc2)c1	-4.9	-22.1	-0.1	-28.0	25.9*	28.0	2.0
CCOc1ccc(NC(=S)NC(=O)/C=C/c2ccc(C)cc2)c([N+](=O)[O-])c1	.	-10.7	.	-28.3	39.4*	28.3	2.4
